Measured values reported in PubChem BioAssay AID488974 (NMMLSC, 2010).
The source made the active and inactive calls.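 How the source made its calls: active means ratio of toxic midpoint dose to chemo-reversal midpoint dose above 10, among compounds with toxic midpoint under 15 µM; inactive means the rest.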

System: Igrove/Jurkat-DNR chemoreversal, trypan blue viability, 7 d
Assay: chemoreversal in ABCG2 cells, dose response, ABC transporter inhibitor project, paired ABCB1 counter-screen, SAR hit validation (AID 488974)
Details: for CC50: measured here: toxicity in resistant cells alone
Summary of the method: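 System: drug-resistant human Igrove (ABCG2 arm) and Jurkat/DNR (ABCB1 counterscreen) cells / Quantity: 100,000 cells/mL / Also added: fixed selective agents mitoxantrone (Igrove) and daunorubicin (Jurkat/DNR) / Doses: test compound dose series spanning 0.1–100 µM / Incubation: compound exposure over 7 days / Signal: trypan blue exclusion with cell counting by light microscopy / Measure: chemo-reversal 50% viability concentration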

Row | Structure (SMILES) | EC50 | CC50 [µM]
1 | COc1cc(OC)cc(-c2cc3nc(C)c(C)c(N4CCN(C(=O)c5ccoc5)CC4)n3n2)c1 | 0.95 µM | > 100
2 | COc1cccc(-c2cc(N3CCN(C(=O)c4ccoc4)CC3)n3nc(-c4cccc(OC)c4)cc3n2)c1 | 0.68 µM | > 100
3 | Cc1nc2cc(-c3cccc(Cl)c3)nn2c(N2CCN(C(=O)c3ccoc3)CC2)c1C | 0.6 µM | > 100
4 | COc1cccc(-c2cc3nc(-c4ccco4)cc(N4CCN(C(=O)c5ccoc5)CC4)n3n2)c1 | 1 µM | > 100
5 | Cc1nc2cc(-c3ccc(F)cc3)nn2c(N2CCN(C(=O)c3ccco3)CC2)c1C | 0.12 µM (inactive) | 5.33
6 | COc1ccc(-c2cc3nc(-c4ccccc4)cc(N4CCN(C(=O)c5ccsc5)CC4)n3n2)cc1 | 0.17 µM | 30.6
7 | O=C(c1ccco1)N1CCN(c2c3c(nc4cc(-c5cccc(F)c5)nn24)CCCC3)CC1 | 0.39 µM (inactive) | 5.77
8 | O=C(c1ccco1)N1CCN(c2cc(-c3ccccc3)nc3cc(-c4cccc(Cl)c4)nn23)CC1 | 0.14 µM (inactive) | 6
9 | O=C(c1ccco1)N1CCN(c2cc(-c3ccccc3)nc3cc(-c4cccc(F)c4)nn23)CC1 | 0.76 µM (inactive) | 8.25
10 | Cc1nc2cc(-c3cccc(Cl)c3)nn2c(N2CCN(C(=O)c3ccco3)CC2)c1C | 0.17 µM | 47.4
11 | O=C(c1ccoc1)N1CCN(c2cc(-c3ccccc3)nc3cc(-c4ccncc4)nn23)CC1 | 1.5 µM | 22.3
12 | COc1ccc(-c2cc3nc(C)c(C)c(N4CCN(C(=O)c5ccco5)CC4)n3n2)cc1 | 1.44 µM (inactive) | 10.5
13 | Cc1ccc(-c2cc3nc(-c4ccccc4)cc(N4CCN(C(=O)c5ccoc5)CC4)n3n2)cc1 | 0.45 µM | 86
14 | COc1ccc(-c2cc3nc(-c4ccccc4)cc(N4CCN(C(=O)c5ccccc5)CC4)n3n2)cc1 | 0.2 µM | 82.6
15 | CC(=O)N1CCN(c2c(C)c(C)nc3cc(-c4cccc(F)c4)nn23)CC1 | 0.73 µM | > 100
16 | O=C(c1ccncc1)N1CCN(c2cc(-c3ccccc3)nc3cc(-c4cccc(Cl)c4)nn23)CC1 | 0.15 µM | 28.3
17 | COc1ccc(-c2cc3nc(C)c(C)c(N4CCN(C(C)=O)CC4)n3n2)cc1 | 3.28 µM | 81.7
18 | COc1ccccc1-c1cc2nc(-c3ccccc3)cc(N3CCN(C(=O)c4ccoc4)CC3)n2n1 | 0.49 µM (inactive) | 6.5
19 | O=C(c1ccoc1)N1CCN(c2cc(-c3ccco3)nc3cc(-c4cccc(Cl)c4)nn23)CC1 | 1.38 µM (inactive) | 10.8

Row | Structure (SMILES) | EC50 | CC50 [µM]
20 | O=C(c1ccoc1)N1CCN(c2cc(-c3cccnc3)nc3cc(-c4cccc(Cl)c4)nn23)CC1 | 0.02 µM (inactive) | 5.77
21 | O=C(c1ccoc1)N1CCN(c2cc(-c3ccco3)nc3cc(-c4ccccc4)nn23)CC1 | 0.31 µM | 18.3
22 | O=C(c1cccnc1)N1CCN(c2cc(-c3ccccc3)nc3cc(-c4cccc(Cl)c4)nn23)CC1 | 0.13 µM (inactive) | 10.3
23 | Cc1cc(N2CCN(C(=O)c3ccco3)CC2)n2nc(-c3ccccc3)nc2n1 | 2.94 µM (inactive) | 16.2
24 | COc1cccc(-c2cc3nc(C)c(C)c(N4CCN(Cc5ccco5)CC4)n3n2)c1 | 0.09 µM | > 100
25 | O=C(Cc1ccccc1)N1CCN(c2cc(-c3ccccc3)nc3cc(-c4cccc(Cl)c4)nn23)CC1 | 0.6 µM | > 100
26 | COc1ccc(-c2cc3nc(-c4ccccc4)cc(N4CCN(C(=O)c5ccoc5)CC4)n3n2)cc1 | 0.38 µM | > 100
27 | COc1cccc(-c2cc3nc(C)c(C)c(N4CCN(C(=O)c5ccoc5)CC4)n3n2)c1 | 0.76 µM | > 100
28 | Cc1nc2cc(-c3cccc(Cl)c3)nn2c(N2CCN(C(=O)c3ccsc3)CC2)c1C | 0.49 µM (inactive) | 14.9
29 | COc1cccc(C(=O)N2CCN(c3cc(-c4ccccc4)nc4cc(-c5cccc(Cl)c5)nn34)CC2)c1 | 0.21 µM | > 101
30 | O=C(c1ccoc1)N1CCN(c2cc(-c3ccncc3)nc3cc(-c4cccc(Cl)c4)nn23)CC1 | 0.89 µM | 57.8
31 | COc1ccc(-c2[nH]nc3nc(N4CCN(C(=O)c5ccoc5)CC4)cc(C(F)(F)F)c23)cc1 | 0.46 µM (inactive) | 1.31
32 | O=C(c1ccco1)N1CCN(c2cc(Cc3ccccc3)nc3cc(-c4cccc(Cl)c4)nn23)CC1 | 1.38 µM (inactive) | 10.5
33 | Cc1cc(N2CCN(C(=O)c3ccco3)CC2)n2nc(-c3ccc(F)cc3)cc2n1 | 0.14 µM | 40.4
34 | Cc1cc(N2CCN(C(=O)c3ccco3)CC2)n2nc(C)c(-c3ccccc3)c2n1 | 2.18 µM | 22.3
35 | Cc1nc2cc(-c3ccc4c(c3)OCO4)nn2c(N2CCN(C(=O)c3ccoc3)CC2)c1C | 1.63 µM | > 100
36 | Cc1nc2ncnn2c(N2CCN(C(=O)c3ccco3)CC2)c1Cc1ccccc1 | 10.1 µM (inactive) | > 100
37 | O=C(C1CCCO1)N1CCN(c2c3c(nc4cc(-c5cccc(F)c5)nn24)CCCC3)CC1 (centres undefined) | 0.2 µM | 17.5
